Measured values reported in publication PMC6698915 (Cancer chemotherapy and pharmacology, 2015).
Entries after “also recorded” stand apart in the source; their conditions may differ.

How the values were obtained:
[1] = test system: patients with advanced solid tumors; experiment: Phase Ib 3 + 3 dose escalation: DLT, MTD and recommended phase II dose; format: in vivo, human
advanced solid tumors = experiment: Antitumor efficacy; format: in vivo, human
Outline: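 Open-label single-centre 3+3 trial in advanced solid tumors. Oral PI3K-inhibitor test compound was given at 50, 80 or 100 mg/day continuously. […] Imaging after each even-numbered cycle; best response per RECIST. FFPE tumor PTEN IHC scored 0/1+/2+.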

[2] = 25 patients measurable by RECIST, both groups

Q: With Nc1cc(C(F)(F)F)c(-c2cc(N3CCOCC3)nc(N3CCOCC3)n2)cn1 [buparlisib] as the molecule, how does the DLTs ([1]; Group 1, DL2 buparlisib 80 mg/day, three patients) read?
A: The DLTs was “no DLTs”.

Q: And the DLTs ([1]; Group 1, DL3 buparlisib 100 mg/day, six evaluable subjects)?
A: Its DLTs is “no DLTs”.

Q: And the DLT description ([1]; Group 1, dose level 1, 50 mg/day, NSCLC, 50 F)?
A: The DLT description was “Grade 3 alkaline phosphatase elevation”.

Q: What about the MTD for buparlisib ([1]; Group 1: carboplatin AUC 5 + paclitaxel 175 mg/m^2 day 1, 21-day cycle, pegfilgrastim) of the same molecule?
A: Its MTD for buparlisib is 100 mg/day.

Q: And the “phase II recommended dose of buparlisib” value ([1]; Group 1 regimen)?
A: Its value is 100 mg/day.

Q: And the DLTs ([1]; Group 2, DL1 buparlisib 50 mg/day, three patients)?
A: Its DLTs is “no DLTs”.

Q: And the DLTs ([1]; Group 2, DL2 buparlisib 80 mg/day, first three patients)?
A: The DLTs was “no DLTs”.

Q: What about the “subjects who completed cycle 1 without DLT” value ([1]; Group 2, DL2 buparlisib 80 mg/day, six enrolled) of the same molecule?
A: The value was “five of six”.

Q: What about the DLT description ([1]; Group 2, dose level 3, 100 mg/day, NPC, 50 M) of the same molecule?
A: Its DLT description is “Grade 3 uncomplicated neutropenia >7 days”.

Q: What about the DLT description ([1]; Group 2, dose level 3, 100 mg/day, thyroid cancer, 61 F) of the same molecule?
A: The DLT description was “Grade 3 uncomplicated neutropenia with grade 2 thrombocytopenia >7 days”.

Q: What about the MTD for buparlisib ([1]; Group 2: carboplatin AUC 5 day 1 + paclitaxel 80 mg/m^2 days 1, 8, 15, 28-day cycle, no growth factor) of the same molecule?
A: The MTD for buparlisib was 80 mg/day.

Q: And the “phase II recommended dose of buparlisib” value ([1]; Group 2 regimen)?
A: The value was 80 mg/day.

Q: And the “best response: confirmed partial response (PR)” value (advanced solid tumors; [2])?
A: The value was “four”.

Q: And the “best response: progression of disease” value (advanced solid tumors; [2])?
A: Its value is “three”.

Q: And the “confirmed objective response rate” value (advanced solid tumors; 25 patients with measurable disease, Groups 1 and 2 (1 CR, 4 PRs; 5/25))?
A: Its value is 20%.

Q: What about the “patients with reductions in measurable disease of at least 20 % and/or at least six cycles” value (advanced solid tumors; of patients who completed at least one cycle (18/25)) of the same molecule?
A: Its value is 72%.

Q: What about the “patients with reductions in measurable disease of at least 20 % and/or at least six cycles” value (advanced solid tumors; of patients who received any study treatment (18/30)) of the same molecule?
A: The value was 60%.

Q: What about the “duration of disease control” value (advanced solid tumors; one person, metastatic parotid carcinoma to bone, loss of PTEN expression, Group 2) of the same molecule?
A: Its value is “approximately 20 months”.

Q: And the alkaline phosphatase nadir (advanced solid tumors; same parotid carcinoma patient, baseline 236, normal range 45–129 U/L)?
A: Its alkaline phosphatase nadir is 80 U/L.

Q: And the “outcome in patients with loss of PTEN expression” value (advanced solid tumors; three patients, PTEN IHC score = 0)?
A: Its value is “all derived clinical benefit from treatment; also recorded: experienced objective radiographic tumor reductions or clinical benefit”.
